The record followed here is ChEMBL document CHEMBL5356941, “Synthesis, activity and metabolic stability of propan-2-one substituted tetrazolylalkanoic acids as dual inhibitors of cytosolic phospholipase A2α and fatty acid amide hydrolase” (RSC Med Chem, 2023).

Molecules are shown by their SMILES. Converted amounts (≈) assume the structure as drawn.

Data set [1] in a line: Inhibition of porcine platelets cPLA2 alpha using 1-stearoyl-2-arachidonoyl-sn-glycero-3-phosphocholine as substrate incubated for 60 mins by RP-HPLC analysis. Details: species or system Sus scrofa. Summed up: (§1)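 Stopped with acetonitrile/methanol/0.1 M EDTA containing internal standard and NDGA; released arachidonic acid measured by RP-HPLC, UV 200 nm, after online SPE, with vs without compound. IC50s are means of at least two independent determinations.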

Data set [2] is described as follows: Metabolic stability in rat liver S9 fraction assessed as parent compound remaining at 20 uM after 30 mins in presence of NADPH by RP-HPLC analysis. The format is ADME, subcellular. To be noted: read-out: Stability. In a few lines:
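Compounds (final 20 μM) incubated aerobically with rat liver S9 fraction with or without NADPH (final 1 mM); stopped after 30 min. Percent parent remaining measured by reversed-phase HPLC with UV or MS detection; means of independent duplicates.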

Data set [3] addresses T1, Fatty-acid amide hydrolase 1 (Rattus norvegicus, UniProt P97612).
T1 sequence (P97612 whole entry): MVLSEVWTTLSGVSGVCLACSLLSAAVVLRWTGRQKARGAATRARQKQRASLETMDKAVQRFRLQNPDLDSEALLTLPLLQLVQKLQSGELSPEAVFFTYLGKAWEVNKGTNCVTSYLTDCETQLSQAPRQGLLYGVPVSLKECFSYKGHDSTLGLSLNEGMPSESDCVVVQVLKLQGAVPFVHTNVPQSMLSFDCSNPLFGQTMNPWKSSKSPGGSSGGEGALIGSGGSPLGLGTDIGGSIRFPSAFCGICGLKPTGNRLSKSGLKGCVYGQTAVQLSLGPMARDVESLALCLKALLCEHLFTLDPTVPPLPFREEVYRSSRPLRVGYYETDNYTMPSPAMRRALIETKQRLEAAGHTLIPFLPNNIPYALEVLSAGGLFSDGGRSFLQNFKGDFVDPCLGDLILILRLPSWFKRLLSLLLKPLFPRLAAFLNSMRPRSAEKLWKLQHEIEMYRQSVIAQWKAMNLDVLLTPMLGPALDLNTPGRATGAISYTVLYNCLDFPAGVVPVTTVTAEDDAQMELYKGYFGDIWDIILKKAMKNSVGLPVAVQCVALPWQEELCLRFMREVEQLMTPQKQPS
As to the kind of experiment: Inhibition of rat brain microsome FAAH using N-(2-hydroxyethyl)-4-pyren-1-ylbutanamide as substrate incubated for 60 mins by RP-HPLC analysis. The format is microsomes.

A short description of data set [4]: Lipophilicity, logP of compound by RP-HPLC analysis. The format is physicochemical.
Data set [5] concerns Platelet. Description: Inhibition of porcine platelets cPLA2 alpha at 10 uM using 1-stearoyl-2-arachidonoyl-sn-glycero-3-phosphocholine as substrate incubated for 60 mins by RP-HPLC analysis relative to control. The settings on record: Sus scrofa. Format: cell-based. Summed up: as §1
In data set [6] the target is T2, Cytosolic phospholipase A2 (Homo sapiens, UniProt P47712).
T2 sequence (P47712 whole entry): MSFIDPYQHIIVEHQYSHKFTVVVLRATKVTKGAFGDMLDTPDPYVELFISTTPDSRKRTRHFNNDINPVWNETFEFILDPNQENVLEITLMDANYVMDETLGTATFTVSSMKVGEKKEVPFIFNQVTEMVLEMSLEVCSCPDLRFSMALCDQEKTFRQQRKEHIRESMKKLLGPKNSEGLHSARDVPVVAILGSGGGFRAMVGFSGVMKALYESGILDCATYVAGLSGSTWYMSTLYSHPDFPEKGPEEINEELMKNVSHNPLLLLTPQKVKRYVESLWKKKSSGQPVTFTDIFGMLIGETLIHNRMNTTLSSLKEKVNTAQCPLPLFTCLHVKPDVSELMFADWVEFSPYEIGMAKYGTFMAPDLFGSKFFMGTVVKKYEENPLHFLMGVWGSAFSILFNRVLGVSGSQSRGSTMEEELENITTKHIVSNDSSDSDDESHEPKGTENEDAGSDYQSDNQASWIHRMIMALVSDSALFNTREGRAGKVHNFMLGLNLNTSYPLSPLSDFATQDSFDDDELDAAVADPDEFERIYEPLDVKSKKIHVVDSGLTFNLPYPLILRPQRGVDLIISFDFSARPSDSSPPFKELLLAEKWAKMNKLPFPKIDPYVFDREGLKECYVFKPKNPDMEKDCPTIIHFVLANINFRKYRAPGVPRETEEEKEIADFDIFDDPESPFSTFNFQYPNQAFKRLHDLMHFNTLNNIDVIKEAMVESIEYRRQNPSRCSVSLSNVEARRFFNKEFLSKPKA
Description: Inhibition of cPLA2 alpha (unknown origin). In a few lines:
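Stopped with acetonitrile/methanol/0.1 M EDTA containing internal standard and NDGA. Released arachidonic acid quantified by reversed-phase HPLC, UV 200 nm, after online SPE; IC50 as mean of ≥2 independent determinations.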

In data set [7] the target is T3, Fatty-acid amide hydrolase 1 (Rattus norvegicus) (UniProt P97612).
T3 sequence (whole entry): T1 sequence (P97612 whole entry)
Description: Inhibition of rat brain microsome FAAH at 10 uM using N-(2-hydroxyethyl)-4-pyren-1-ylbutanamide as substrate incubated for 60 mins by RP-HPLC analysis relative to control. The format is microsomes. In a few lines: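 Rat brain microsomes incubated with N-(2-hydroxyethyl)-4-pyren-1-ylbutanamide (final 100 μM) in PBS containing 0.20% Triton X-100. Reaction stopped after 60 min with acetonitrile/methanol containing 6-pyren-1-ylhexanoic acid as internal standard; released 4-pyren-1-ylbutanoic acid quantified by reversed-phase HPLC with fluorescence detection, with vs without compound. IC50s are means of at least two independent determinations.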

A short description of data set [8]: Aqueous solubility of the compound in PBS at pH 7.4 incubated for 20 hrs by RP-HPLC analysis. Format: physicochemical. To be noted: buffer, pH 7.4, 20 h. Summed up:
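Thermodynamic solubility: 1 mg test compound in 2 mL PBS (0.01 M, pH 7.4), bath-sonicated 10 min, shaken 20 h at room temperature, centrifuged; acetonitrile added to an aliquot of clear supernatant and dissolved compound quantified by reversed-phase HPLC with UV at 240 nm.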

Turning to `O=C(O)CCCc1nnn(CC(=O)COc2ccc(Oc3ccccc3)cc2)n1`, the 50% inhibitory concentration (IC50) in data set [1] is 280 nM; in data set [3], 54 nM. Further, the remaining at 0.5 h, 20 µM in data set [2] is below 5%.

With `O=C(O)CCc1nnn(CC(=O)COc2ccc(Oc3ccccc3)cc2)n1`, the IC50 in data set [1] was 170 nM; in data set [3] it was 54 nM. Besides, in data set [4], the logP amounted to 2.2. Further, the remaining at 0.5 h, 20 µM in data set [2] is below 5%.

On to `CC(C)CCCOc1ccc(OCC(=O)Cn2nnc(CCC(=O)O)n2)cc1`, for which the values for the IC50 in data set [1] and in data set [3] were 45 nM and 32 nM, respectively. The log partition coefficient (logP) in data set [4] turned out to be 3.6.

Regarding `O=C(O)CCc1cn(CC(=O)COc2ccc(Oc3ccccc3)cc2)nn1`, the IC50 in data set [1] was 850 nM; in data set [3] it was 130 nM. In addition, in data set [2], the remaining at 0.5 h, 20 µM was below 5%.

For `CCCCCCCCc1ccc(OCC(=O)Cn2nnc(CCC(=O)O)n2)cc1`, the IC50 in data set [1] is 19 nM. Also, the logP in data set [4] worked out at 5.5.

As for `CCCCCCOc1ccc(OCC(=O)C(C)n2nnc(CCCC(=O)O)n2)cc1` (stereo not drawn), the figures for the IC50 in data set [1] and in data set [3] were 250 nM and 750 nM, respectively.

Take `CC(Oc1ccc(Oc2ccccc2)cc1)C(=O)Cn1nnnc1CCCC(=O)O` (stereo not drawn): the results for the IC50 in data set [1] and in data set [3] were 4800 nM and 170 nM, respectively. The remaining at 0.5 h, 20 µM in data set [2] turned out to be 71%.

Turning to `CC(Oc1ccc(Oc2ccccc2)cc1)C(=O)Cn1nnnc1CCC(=O)O` (stereo not drawn), the IC50 was above 10000 nM in data set [1] and 880 nM in data set [3]. In addition, the inhibition in data set [5] came out at 39%. The remaining at 0.5 h, 20 µM in data set [2] was found to be 86%.

As to `CCCCCCc1ccc(OCC(=O)Cn2nnc(CCC(=O)O)n2)cc1`, the 50% inhibitory concentration (IC50) stood at 36 nM in data set [1] and 23 nM in data set [3]. The logP in data set [4] amounted to 4.2.

For `CC(Oc1ccc(Oc2ccccc2)cc1)C(=O)Cn1nnc(CCCC(=O)O)n1` (stereo not drawn), the figures for the 50% inhibitory concentration (IC50) in data set [1] and in data set [3] were 730 nM and 43 nM, respectively. For the same compound, the remaining at 0.5 h, 20 µM in data set [2] is below 5%.

Regarding `CC(Oc1ccc(Oc2ccccc2)cc1)C(=O)Cn1nnc(CCC(=O)O)n1` (stereo not drawn), the IC50 stood at 540 nM in data set [1] and 44 nM in data set [3]. Also, the remaining at 0.5 h, 20 µM in data set [2] is below 5%.

On to `CC(C)Cc1ccc(C(C)C(=O)O)cc1` (stereo not drawn) [IBUPROFEN], for which the logP in data set [4] amounted to 3.2.

In data set [6], `CCCCCCCCCCOc1ccc(OCC(=O)COc2ccc(C(=O)O)cc2)cc1` returned an IC50 of 7 nM.

`CCCCCCOc1ccc(OC(C)C(=O)Cn2nnc(CCC(=O)O)n2)cc1` (stereo not drawn): the IC50 in data set [1] came out at 190 nM; in data set [3], 34 nM.

For `CC(Oc1ccc(Oc2ccccc2)cc1)C(=O)Cn1cc(CCC(=O)O)nn1` (stereo not drawn), the IC50 in data set [1] was 3100 nM; in data set [3], 170 nM. In data set [2], the remaining at 0.5 h, 20 µM turned out to be 29%.

In data set [6], `CCCCCCCCc1ccc(OCC(=O)Cn2ccc3cc(C(=O)O)ccc32)cc1` registered an IC50 of 24 nM.

For the compound `O=C(O)CCCc1nnnn1CC(=O)COc1ccc(Oc2ccccc2)cc1`, the results for the IC50 in data set [1] and in data set [3] were 3300 nM and 170 nM, respectively. In addition, the remaining at 0.5 h, 20 µM in data set [2] was 36%.

Regarding `CCCCc1ccc(OCC(=O)Cn2nnc(CCC(=O)O)n2)cc1`, the 50% inhibitory concentration (IC50) is 260 nM in data set [1] and 27 nM in data set [3]. In data set [4], this compound gave a logP of 3.

For the compound `O=C(O)CCc1nnn(CC(=O)C2CCc3cc(-c4ccccc4)ccc3O2)n1` (stereo not drawn), the IC50 is above 10000 nM in data set [1] and 94 nM in data set [3]. Besides, the inhibition in data set [5] came to 34%. In data set [2], the remaining at 0.5 h, 20 µM was below 5%.

`CCCCCCOc1ccc(OCC(=O)Cn2nnc(CCC(=O)O)n2)cc1`: the IC50 amounted to 47 nM in data set [1] and 32 nM in data set [3]. This compound yielded a logP in data set [4] of 3.7.

For the compound `CCCCCCOc1ccc(OCC(=O)C(C)n2nnc(CCC(=O)O)n2)cc1` (stereo not drawn), the IC50 in data set [1] was 180 nM; in data set [3] it was above 10000 nM. In addition, in data set [7], the inhibition worked out at 31%.

As for `CCCCCCOc1ccc(OC(C)C(=O)Cn2nnc(CCCC(=O)O)n2)cc1` (stereo not drawn), the IC50 came out at 500 nM in data set [1] and 34 nM in data set [3].

In turn, `COc1ccc2c(c1)c(CC(=O)O)c(C)n2C(=O)c1ccc(Cl)cc1` [INDOMETHACIN] registered a solubility in data set [8] of 246 µg/mL (≈ 688 µM).

With `O=C(O)CCc1nnnn1CC(=O)COc1ccc(Oc2ccccc2)cc1`, the IC50 in data set [1] was 3000 nM; in data set [3] it was 2100 nM. Moreover, the remaining at 0.5 h, 20 µM in data set [2] is 52%.
